Compound activity (PubChem)
TAAR1 antag = antagonists of human TAAR1; CHO RD-HGA16 TAAR1, Fluo-8 calcium fluorescence, antagonist; inhibition, % at 3 µM; Q96RJ0; AID 624466; actives 1.5% (n = 360,000);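 active means inhibition above a per-plate cutoff, the mean inhibition of test compounds on that plate plus 3 SD, cut at about 49% in these data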;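 further: 0% = DMSO plus EC80 beta-PEA response and 100% = DMSO alone without agonist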
Target sequence (Q96RJ0 whole entry, looked up): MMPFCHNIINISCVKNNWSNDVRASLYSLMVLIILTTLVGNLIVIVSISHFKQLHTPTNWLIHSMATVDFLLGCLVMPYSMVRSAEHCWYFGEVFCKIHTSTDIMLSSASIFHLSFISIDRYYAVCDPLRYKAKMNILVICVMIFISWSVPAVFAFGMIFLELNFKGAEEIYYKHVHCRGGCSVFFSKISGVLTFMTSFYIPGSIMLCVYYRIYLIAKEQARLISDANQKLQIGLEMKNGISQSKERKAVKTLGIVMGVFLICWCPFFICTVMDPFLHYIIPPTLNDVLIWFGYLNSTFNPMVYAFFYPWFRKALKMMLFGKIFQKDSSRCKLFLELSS
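Test system – hTAAR1-expressing CHO RD-HGA16 cells, Gα16-coupled · Also added – β-PEA at EC80 concentration, post-compound challenge · Compound – 3 µM, single point · Incubation – dye loading 75 min at 37 °C, then 30 min room temperature · Measured by – Fluo-8 intracellular calcium dye fluorescence, real-time kinetic reads · Benchmarks – vehicle and agonist controls · Replicates – singlicate, one well per test compound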
GPR7 antag = human neuropeptides B/W receptor 1 antagonism | GPR7-expressing cells, fluorescence antagonist assay | inhibition, % at 4.4 µM | actives 1.1% (n = 290,000) | AID 1861; in the data active means inhibition above about 16%, passing the limit was not always enough;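 further: cells stimulated with the agonist NPW; 0% = agonist with vehicle and 100% = vehicle without agonist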
Target sequence (P48145 whole entry, looked up): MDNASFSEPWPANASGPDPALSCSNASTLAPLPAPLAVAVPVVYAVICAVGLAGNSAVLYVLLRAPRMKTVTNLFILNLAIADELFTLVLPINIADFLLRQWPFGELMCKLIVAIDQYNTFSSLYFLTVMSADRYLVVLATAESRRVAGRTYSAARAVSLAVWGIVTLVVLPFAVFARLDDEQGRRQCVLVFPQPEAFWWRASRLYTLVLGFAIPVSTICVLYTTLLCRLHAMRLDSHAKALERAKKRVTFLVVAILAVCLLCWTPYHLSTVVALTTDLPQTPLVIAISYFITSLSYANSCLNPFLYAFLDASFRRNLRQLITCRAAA
TAAR1 ag = human TAAR1 agonism; activation, % at 3 µM; actives 0.99% (n = 360,000); AID 624467; Q96RJ0; CHO RD-HGA16 TAAR1, Fluo-8 calcium fluorescence; vehicle wells 0%, saturating PEA agonist 100%;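 active means activation above the mean activation of all test compounds in the run plus 3 SD, cut at about 38% in these data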
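Assay system: CHO-derived RD-HGA16 cells with stable Gα16 and human TAAR1; timing: 17-24 h seeding, 75 min 37 °C dye, 30 min RT; read-out: % activation from peak over basal fluorescence ratio, DMSO-to-PEA scaled; measured by: kinetic Fluo-8 calcium fluorescence; benchmarks: low control DMSO, high control PEA (EC100); doses: 3 µM single concentration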
OX1R antag-1 = antagonists of human orexin 1 receptor (OX1R); actives 1.8% (n = 330,000); AID 485270; OX1R-expressing cells, FRET antagonist read-out; inhibition, % at 6.6 µM; in the data active means inhibition mostly above about 38%, no sharp cut-off; inactive means mostly below about 40%;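 further: 0% = agonist challenge alone and 100% = reference antagonist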
OX1R antag-2 = human HCRTR1 antagonism. CHO/OX1R cells, Fluo-8 calcium fluorescence, orexin A. actives 0.43% (n = 330,000). inhibition, % at 5 µM. AID 434989. O43613;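 active means inhibition above its plate's threshold, mean inhibition of all tested compounds on the plate plus 3 SD, cut at about 37% in these data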;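 further: 0% = orexin A challenge wells and 100% = SB-334867-A antagonist wells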
CHO parental Ca = counter-screen: ATP calcium response change in parental CHO cells; actives 0.63% (n = 330,000); parental CHO-K1, ATP-induced calcium, Fluo-8 fluorescence; inhibition, % at 5.6 µM;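 active means inhibition above that plate's mean sample inhibition plus 3 SD, cut at about 26% in these data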;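 further: 0% = ATP-challenged DMSO wells and 100% = DMSO wells without ATP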
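Measured by: calcium-sensitive Fluo-8 fluorescence / Test system: CHO parental line / Controls: ATP-challenged DMSO wells low, unchallenged DMSO wells high / Measure: % inhibition / Compound: single nominal dose of 5.6 µM per compound / Replicates: single well per compound, no replicates / Reagent: ATP as calcium-mobilizing challenge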
TAAR1 nonsel count = nonselective antagonism, TAAR1 counter-screen; inhibition, % at 3 µM; shares compounds with TAAR1 antag; actives 77% (n = 2,400); AID 651780; counterscreen cell line, calcium fluorescence, antagonist mode; in the data active means inhibition above about 22%;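 further: CHO-Ga16 host cells stimulated with ATP at an EC80 level; 0% = agonist EC80 plus vehicle and 100% = vehicle without agonist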
TAAR1 ant conf = confirmation of human TAAR1 antagonists. shares compounds with TAAR1 antag. TAAR1-expressing cells, fluorescence antagonist read-out. inhibition, % at 3 µM. actives 40% (n = 2,400). AID 651785; in the data active means inhibition above about 49%;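 further: CHO-Ga16 host cells challenged with agonist PEA near its EC80; 0% = agonist at EC80 plus vehicle and 100% = vehicle with no agonist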
Ga16 nonsel ag = counter-screen for TAAR1 antagonists: nonselective Ga16 agonists; AID 651953; shares compounds with TAAR1 antag; Ga16-expressing cells, calcium fluorescence, agonist counterscreen; activation, % at 3 µM; actives 18% (n = 2,400); in the data active means activation above about 12%;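 further: 0% = vehicle wells and 100% = saturating stimulus response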
TAAR1 ag count = counter-screen for human TAAR1 antagonists: TAAR1 agonists | activation, % at 3 µM | shares compounds with TAAR1 antag | hTAAR1 cell line, fluorescence activation, agonist mode | actives 2% (n = 2,400); in the data active means activation above about 37%;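 further: CHO cells stably expressing TAAR1 with calcium dye readout; 0% = DMSO vehicle and 100% = full agonist response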
Starred values were filed as active, the others as inactive; x = no result given. A selection: hits, their analogues and other compounds. The true share with any hit is near 4.6%.

SMILES	TAAR1 antag	GPR7 antag	TAAR1 ag	OX1R antag-1	OX1R antag-2	CHO parental Ca	TAAR1 nonsel count	TAAR1 ant conf	Ga16 nonsel ag	TAAR1 ag count
COc1ccc(-c2ccc3c(n2)CCCN3S(=O)(=O)c2cccs2)cc1	81*	x	13	x	x	x	42*	64*	11	13
COc1ccc(NC(=O)CC2C(=O)N(C)C(=S)N2CCc2ccc(F)cc2)cc1 (stereo not drawn)	58*	0	19	2	-14	-3	31*	50*	14*	11
COc1cc(OC)cc(C(=O)Nc2cccc(NC(=O)c3cc(OC)cc(OC)c3)n2)c1	75*	x	14	27	-6	-11	27*	49*	8	5
COC(=O)c1cccc(CC2(C)C(=O)Nc3cc(-c4ccccc4Cl)ccc32)c1 (stereo not drawn)	-6	x	2	x	x	x	x	x	x	x
O=S(=O)(c1ccc(SCCOc2ccc(Br)cc2)nc1)N1CCCC1	-2	x	11	-1	-13	-18	x	x	x	x
O=C(CN1C(=O)NC(Cc2ccccc2)C1=O)Nc1ccccc1F (stereo not drawn)	1	x	1	2	-2	-9	x	x	x	x
O=C(NCC[C@@H]1CC[C@@H](NS(=O)(=O)Cc2ccccc2)[C@@H](CO)O1)C1CC1	-19	x	1	x	x	x	x	x	x	x
Cc1cccc(NC(=O)c2cccc(N3C(=O)C4C5C=CC(C6CC56)C4C3=O)c2)c1 (stereo not drawn)	58*	-13	8	6	-17	2	35*	38	10	7
COc1ccccc1NS(=O)(=O)c1cc(NC(=O)c2ccc3ccccc3n2)ccc1Cl	-1	-1	0	15	-7	-9	x	x	x	x
NC(=O)c1nsc(C(=O)N(c2cccc(O)c2)C(C(=O)NC2CCCC2)c2ccc(Cl)cc2)c1N (stereo not drawn)	66*	-13	0	-2	3	-2	25*	53*	6	12
CCN(CC)C(=O)c1cccc(-c2csc(C(C)(O)c3ccc(OC)cc3)n2)c1 (stereo not drawn)	86*	x	16	x	x	x	40*	60*	15*	17
O=C(Nc1cccc(NC(=O)c2ccc(-c3cccc(Br)c3)o2)c1)c1ccco1	52*	0	16	26	11	-10	25*	48	8	5
Cc1cccc(NS(=O)(=O)c2ccc(C(=O)N3CCN(c4ccccc4O)CC3)cc2)c1C	83*	22	23	20	16	9	38*	46	13*	11
Cc1ccccc1C(=O)N1CCN(c2ccc(NC(=O)c3ccc4c(c3)OCCO4)cc2)CC1	77*	24	19	27	6	12	43*	56*	17*	16
O=C(CSc1ccc(Cl)cc1)N1CCN(c2c(Cl)cccc2[N+](=O)[O-])CC1	65*	-5	5	23	-2	-17	25*	38	3	-2
c1ccc(CN(Cc2ccccc2)c2nn[nH]n2)cc1	-13	0	1	12	-2	-13	x	x	x	x
COc1ccc(-n2nc(C(=O)NCC(=O)Nc3cc(OC)c(OC)c(OC)c3)c3ccccc3c2=O)cc1Cl	64*	0	15	58	2	-13	28*	47	8	6
COc1nc(=O)n(C2C=CC(=O)O2)cc1F (stereo not drawn)	-22	x	4	x	x	x	x	x	x	x
Cc1cccc2sc(NNC(=O)c3cc(-c4cccs4)nc4ccccc34)nc12	68*	-5	16	17	-14	-1	51*	54*	15*	11
O=C(C[C@@H]1CC[C@@H]2[C@H](COC[C@H](O)CN2CCC(F)(F)F)O1)NCc1ccc2c(c1)OCO2	-5	x	0	x	x	x	x	x	x	x
CC(C)(C)OC[C@H](NC(=O)c1[nH]cnc1C(=O)Nc1ccccc1F)C(=O)OC(C)(C)C	-9	x	-1	x	x	x	x	x	x	x
COc1ccc(NS(=O)(=O)c2ccc(C)c(C(=O)NCc3ccccc3CN3CCCC3)c2)cc1	-5	x	4	x	x	x	x	x	x	x
Cc1ccc(Nc2nc(NCc3cccs3)nc3ccsc23)c(C)c1	76*	x	28	x	x	x	57*	66*	18*	26
Cc1cc(Br)cn2c(Cc3ccccc3)c(-c3ccco3)nc12	-9	x	-2	x	x	x	x	x	x	x
O=C(c1ccccc1Nc1ccc(SC(F)F)cc1)N1CCCCC1	9	9	2	10	-30	-16	x	x	x	x
SMILES	TAAR1 antag	GPR7 antag	TAAR1 ag	OX1R antag-1	OX1R antag-2	CHO parental Ca	TAAR1 nonsel count	TAAR1 ant conf	Ga16 nonsel ag	TAAR1 ag count
Nc1cc(Cl)ccc1C(=O)OCC(=O)N1CCCCCC1	103*	x	2	0	3	-5	11	5	4	7
O=C(NC(Cc1ccccc1)C(=O)N1CCc2ccccc2C1)c1ccccc1 (stereo not drawn)	55*	-2	8	25	-22	-31	26*	46	7	5
COc1ccc(C2=NS(=O)(=O)N(C)C(C(=O)N3CCc4ccccc4C3)=C2)cc1OC	68*	2	24	16	-3	-1	40*	50*	11	51*
CC(=O)c1ccc(-c2cccc(-c3nc4ccccn4c3NC3CCCCC3)c2)cc1	59*	x	12	42	-18	-23	23*	46	4	6
Cc1ccc(-c2csc(NC(=O)/C=C/c3cccs3)n2)cc1C	29	-2	0	5	-21	-1	x	x	x	x
O=C1NCN(c2ccccc2)C12CCN(CCCC(c1ccc(F)cc1)c1ccc(F)cc1)CC2	78*	-4	37	16	40*	25	47*	48	20*	35
Cc1ccc(NC(=O)CCN2C(=O)NC3(CCCC3)C2=O)cc1	-11	x	0	x	x	x	x	x	x	x
COc1ccc(NC(=O)COC(=O)c2c(NC(C)=O)sc(C)c2C)cc1	3	x	0	x	x	x	x	x	x	x
CC(C)Oc1cc(F)ccc1-c1cc(C(=O)NCc2ccccn2)[nH]n1	1	x	1	x	x	x	x	x	x	x
Cc1ccccc1CSCCNC(=O)CSCc1ccc([N+](=O)[O-])cc1	12	10	13	16	-4	1	x	x	x	x
